According to ChEMBL document CHEMBL4014347, “Targeting Mycolic Acid Transport by Indole-2-carboxamides for the Treatment of Mycobacterium abscessus Infections” (J Med Chem, 2017):
pIC50: −log10 of the molar value. ≈ marks a conversion by molar mass, not a printed value. Calls of active or inactive are those of the source. No cut-off for these calls is given here.

Columns and labels:
CYP2C8 = biological target: T1, CYP2C8 (Homo sapiens, UniProt P10632); test: Inhibition of CYP2C8 in human liver microsomes preincubated for 5 mins followed by NADPH addition at 10 uM measured after 10 mins by LC-MS/MS analysis relative to control; format: ADME
T1 sequence (P10632 whole entry): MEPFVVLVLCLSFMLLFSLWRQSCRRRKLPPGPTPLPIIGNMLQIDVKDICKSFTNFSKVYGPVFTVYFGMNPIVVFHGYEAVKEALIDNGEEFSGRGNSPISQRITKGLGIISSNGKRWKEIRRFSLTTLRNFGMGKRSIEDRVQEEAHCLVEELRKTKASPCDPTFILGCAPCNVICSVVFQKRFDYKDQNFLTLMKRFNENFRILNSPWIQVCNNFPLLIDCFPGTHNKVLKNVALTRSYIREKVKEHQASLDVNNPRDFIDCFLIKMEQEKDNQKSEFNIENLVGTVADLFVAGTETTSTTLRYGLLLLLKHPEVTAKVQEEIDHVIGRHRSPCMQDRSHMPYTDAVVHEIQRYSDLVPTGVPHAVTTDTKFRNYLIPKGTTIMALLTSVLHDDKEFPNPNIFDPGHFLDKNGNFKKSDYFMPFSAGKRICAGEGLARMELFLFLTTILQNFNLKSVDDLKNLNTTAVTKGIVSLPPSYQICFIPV

[1] = tested on: Mycobacteroides abscessus; test: Antibacterial activity against non CF patient derived Mycobacterium abscessus subsp. abscessus isolate 2587 smooth variant after 3 to 5 days by two fold serial dilution method; format: functional
Outline: (§1)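 Broth microdilution in cation-adjusted Mueller−Hinton broth per CLSI; inoculum 5 × 10^6 CFU/mL of exponential-phase bacteria; two-fold serial dilutions, solvent-only wells as control; 30 °C for 3−5 days; MIC read visually and confirmed by absorbance at 560 nm; triplicate on three independent occasions.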

[2] = tested on: Mycobacteroides abscessus; test: Antibacterial activity against CF patient derived Mycobacterium abscessus subsp. abscessus smooth variant after 3 to 5 days by two fold serial dilution method; format: functional; outline: as §1
[3] = Permeability of the compound at 25 uM at pH 7.4 after 4 hrs by LC-MS based PAMPA; format: physicochemical; conditions: read-out: permeability
Outline: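 PAMPA: 25 μM compound in aqueous buffer at pH 7.4 or 5.0 (pH adjusted with NaOH) in donor plate, triplicate; acceptor membrane coated with GIT-0 lipid, acceptor sink buffer; 4 h at 25 ± 2 °C; donor and acceptor solutions analysed by LC-MS (UPLC).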

Cytochrome P450 2D6 = Cytochrome P450 2D6 (Homo sapiens, UniProt P10635); test: Inhibition of CYP2D6 in human liver microsomes preincubated for 5 mins followed by NADPH addition measured after 10 mins by LC-MS/MS analysis; format: ADME
Sequence of Cytochrome P450 2D6 (P10635 whole entry): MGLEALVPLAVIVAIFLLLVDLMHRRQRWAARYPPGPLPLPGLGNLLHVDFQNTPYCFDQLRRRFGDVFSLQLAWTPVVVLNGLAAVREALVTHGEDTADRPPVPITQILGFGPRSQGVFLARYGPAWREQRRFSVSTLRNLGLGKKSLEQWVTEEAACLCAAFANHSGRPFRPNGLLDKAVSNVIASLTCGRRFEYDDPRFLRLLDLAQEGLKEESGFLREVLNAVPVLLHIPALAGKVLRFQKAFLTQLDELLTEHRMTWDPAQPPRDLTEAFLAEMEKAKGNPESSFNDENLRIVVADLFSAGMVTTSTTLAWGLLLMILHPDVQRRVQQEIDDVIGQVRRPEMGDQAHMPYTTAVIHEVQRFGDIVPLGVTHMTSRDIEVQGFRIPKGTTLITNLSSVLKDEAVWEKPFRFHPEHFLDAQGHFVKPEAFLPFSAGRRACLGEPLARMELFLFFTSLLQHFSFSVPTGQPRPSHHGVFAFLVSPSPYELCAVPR

[4] = tested on: Mycobacteroides abscessus; test: Antibacterial activity against Mycobacterium abscessus CIP104536 smooth variant infected in PMA activated THP-1 macrophages assessed as reduction in viable colony forming unit at 3 ug/ml measured upto 4 days post treatment; format: functional
Outline: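 THP-1 cells in RPMI with 10% FBS, differentiated with 20 ng/mL PMA for 48 h at 37 °C; infected at MOI 1:2 for 2 h under 5% CO2; washed, 200 μg/mL amikacin for 1 h, washed; drug medium renewed daily; lysed in 1% Triton X100 at 0, 48, 96 h and plated for CFU; triplicates, two independent experiments.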

[5] = tested on: Mycobacteroides abscessus; test: Antibacterial activity against CF patient derived Mycobacterium abscessus subsp. abscessus isolate 1298 smooth variant after 3 to 5 days by two fold serial dilution method; format: functional; outline: as §1
[6] = Selectivity index, ratio of IC50 for African green monkey Vero cells to MIC for Mycobacterium abscessus CIP104536; format: toxicity; conditions: read-out: Selectivity Index
[7] = Antibacterial activity against CF patient derived Mycobacterium abscessus subsp. bolletii isolate 108 rough variant after 3 to 5 days by two fold serial dilution method; format: functional; conditions: Mycobacteroides abscessus; outline: as §1
[8] = tested on: Mycobacteroides abscessus; test: Antibacterial activity against CF patient derived Mycobacterium abscessus subsp. abscessus isolate 3321 smooth variant after 3 to 5 days by two fold serial dilution method; format: functional; outline: as §1
Vero = test: Cytotoxicity against African green monkey Vero cells; format: cell-based; conditions: Chlorocebus sabaeus
[9] = tested on: Mycobacteroides abscessus; test: Antibacterial activity against CF patient derived Mycobacterium abscessus subsp. abscessus isolate 2524 rough variant after 3 to 5 days by two fold serial dilution method; format: functional; outline: as §1
[10] = Protein binding in mouse plasma at 5 uM after 10 mins by LC-MS/MS analysis; format: ADME, cell-free; conditions: read-out: PPB (converted)
Outline: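 Ultracentrifugation method: 5 μM compound in mouse or rat plasma (from DMSO stock), 10 min at 37 °C; total concentration from incubated plasma, unbound from middle-layer supernatant after 200000g for 4.5 h; niflumic acid internal standard, acetonitrile, filtered, LC-MS/MS.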

[11] = tested on: Mycobacterium tuberculosis; test: Inhibition of C-terminal His-tagged Mycobacterium tuberculosis Ag85C expressed in Escherichia coli C41 (DE3) at 2.5 to 50 uM after 1 hr by resorufin butyrate-based fluorescence assay
Outline: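 Purified Ag85C mycolyltransferase activity measured with the fluorescent probe resorufin butyrate; compounds tested at 2.5 to 50 μM.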

Cytochrome P450 2C19 = Cytochrome P450 2C19 (Homo sapiens, UniProt P33261); test: Inhibition of CYP2C19 in human liver microsomes preincubated for 5 mins followed by NADPH addition measured after 40 mins by LC-MS/MS analysis; format: ADME
Sequence of Cytochrome P450 2C19 (P33261 whole entry): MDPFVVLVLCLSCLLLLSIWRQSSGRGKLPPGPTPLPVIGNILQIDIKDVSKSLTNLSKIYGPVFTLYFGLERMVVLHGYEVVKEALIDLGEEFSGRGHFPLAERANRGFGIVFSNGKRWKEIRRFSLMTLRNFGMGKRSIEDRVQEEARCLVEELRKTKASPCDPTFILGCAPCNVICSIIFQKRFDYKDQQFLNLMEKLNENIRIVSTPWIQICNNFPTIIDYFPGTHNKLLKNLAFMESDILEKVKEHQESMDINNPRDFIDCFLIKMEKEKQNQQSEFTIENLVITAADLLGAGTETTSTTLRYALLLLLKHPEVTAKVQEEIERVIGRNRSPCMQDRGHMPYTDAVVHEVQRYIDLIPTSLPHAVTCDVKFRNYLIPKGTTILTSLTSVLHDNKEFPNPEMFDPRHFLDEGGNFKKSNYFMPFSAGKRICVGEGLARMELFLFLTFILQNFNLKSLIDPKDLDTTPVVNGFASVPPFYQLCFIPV

[12] = tested on: Mycobacterium tuberculosis; test: Antibacterial activity against Mycobacterium tuberculosis by AlamarBlue assay; format: functional
[13] = Antibacterial activity against CF patient derived Mycobacterium abscessus subsp. bolletii isolate 116 smooth variant after 3 to 5 days by two fold serial dilution method; format: functional; conditions: Mycobacteroides abscessus; outline: as §1
CYP2D6 = CYP2D6 (Homo sapiens, UniProt P10635); test: Inhibition of CYP2D6 in human liver microsomes preincubated for 5 mins followed by NADPH addition at 10 uM measured after 10 mins by LC-MS/MS analysis relative to control; format: ADME
Sequence of CYP2D6 (P10635 whole entry): as the sequence (P10635 whole entry) above

Cytochrome P450 3A4 = Cytochrome P450 3A4 (Homo sapiens, UniProt P08684); test: Inhibition of CYP3A4 in human liver microsomes preincubated for 5 mins followed by NADPH addition measured after 5 mins by LC-MS/MS analysis; format: ADME
Sequence of Cytochrome P450 3A4 (P08684 whole entry): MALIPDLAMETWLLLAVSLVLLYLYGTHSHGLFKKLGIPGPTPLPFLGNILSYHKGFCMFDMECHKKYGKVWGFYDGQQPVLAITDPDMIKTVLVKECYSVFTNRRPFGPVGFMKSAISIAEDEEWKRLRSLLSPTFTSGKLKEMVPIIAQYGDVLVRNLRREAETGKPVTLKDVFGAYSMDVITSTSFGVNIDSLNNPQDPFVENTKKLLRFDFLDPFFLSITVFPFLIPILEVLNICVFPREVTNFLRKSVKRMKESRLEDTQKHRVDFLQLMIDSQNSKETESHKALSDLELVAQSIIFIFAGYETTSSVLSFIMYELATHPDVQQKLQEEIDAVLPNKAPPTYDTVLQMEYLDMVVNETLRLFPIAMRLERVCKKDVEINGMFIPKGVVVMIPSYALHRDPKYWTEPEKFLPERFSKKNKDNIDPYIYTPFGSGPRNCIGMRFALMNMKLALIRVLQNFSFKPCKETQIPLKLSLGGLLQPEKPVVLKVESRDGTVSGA

[14] = tested on: Mycobacteroides abscessus; test: Effect on de novo mycolic acid biosynthesis in Mycobacterium abscessus CIP104536 smooth variant at 6.2 ug/ml preincubated for 1 hr followed by [14C]acetic acid addition measured after 2 hrs by TLC based autoradiography analysis; format: functional
Outline: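 Exponential cultures in 7H9 with OADC exposed to increasing drug concentrations for 1 h at 37 °C with agitation, then labelled with 1 μCi/mL [14C]acetate (56 mCi/mmol) for 2 h; apolar lipids (TMM, TDM) run on TLC in chloroform/methanol/water 40:8:1; MAME and arabinogalactan-bound mycolates in petroleum ether/acetone 95:5; autoradiography.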

[15] = tested on: Mycobacteroides abscessus; test: Antibacterial activity against Mycobacterium abscessus CIP104536 smooth variant harboring pMV261 MAB_4508 wild type at 0.5 to 1 ug/ml after 3 days; format: functional
Outline: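 M. abscessus overexpressing wild-type or A309P MAB_4508 from pMV261 plated on 7H10 agar with 10% OADC containing drug; plates incubated at 30 °C for 3 days before growth inspection.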

Cytochrome P450 2C8 = biological target: T2, Cytochrome P450 2C8 (Homo sapiens, UniProt P10632); test: Inhibition of CYP2C8 in human liver microsomes preincubated for 5 mins followed by NADPH addition measured after 10 mins by LC-MS/MS analysis; format: ADME
T2 sequence (P10632 whole entry): T1 sequence (P10632 whole entry)

[16] = tested on: Mycobacteroides abscessus; test: Antibacterial activity against Mycobacterium abscessus CIP_OK4-10 harboring MAB_4508 g925c/A309P mutant after 3 to 5 days by two fold serial dilution method; format: functional; outline: as §1

Compound: O=C(NC1CCCCCC1)c1cc2c(Cl)cc(Cl)cc2[nH]1
- inhibition at 10 min, 10 µM (CYP2C8): 20%
- MIC [1]: 0.125 µg/mL (≈ 0.384 µM)
- MIC [2]: 0.125 µg/mL (≈ 0.384 µM)
- Papp at 4 h, 25 µM [3]: 0.2 ×10⁻⁶ cm/s
- pIC50 (Cytochrome P450 2D6): ≥ 4.70
- Activity [4]: Active
- MIC [5]: 0.125 µg/mL (≈ 0.384 µM)
- selectivity ratio [6]: 64 to 128
- MIC [7]: 0.25 µg/mL (≈ 0.769 µM)
- MIC [8]: 0.125 µg/mL (≈ 0.384 µM)
- IC50 (Vero): 8 to 16 µg/mL (≈ 24.6 to 49.2 µM)
- MIC [9]: 0.125 µg/mL (≈ 0.384 µM)
- fraction unbound at 10 min, 5 µM [10]: 0.011
- inhibition [11]: inactive
- pIC50 (Cytochrome P450 2C19): ≥ 4.70
- MIC=<90 [12]: 0.0039 µg/mL (≈ 0.012 µM)
- MIC [13]: 0.25 µg/mL (≈ 0.769 µM)
- inhibition at 10 min, 10 µM (CYP2D6): 10%
- pIC50 (Cytochrome P450 3A4): ≥ 4.70
- Activity [14]: inactive
- Activity [15]: Active
- pIC50 (Cytochrome P450 2C8): ≥ 4.70
- MIC [16]: 32 µg/mL (≈ 98.4 µM)
